Reference: article PMC4251658 (Biochemistry, 2012)
Several values for one entry are separate records, joined by “and”; a condition that tells them apart may be missing. Equal values may be shown once. Read-outs that look alike come from different tables or passages of the source. Marks after values point to notes of the source that are not given here.

Columns and labels:
[1] = molecular target: T1, PCP hydroxylase (Sphingobium chlorophenolicum, UniProt P42535); assay: Hydrogen peroxide assay; type: biochemical; conditions: 100 μM substrate, 160 μM NADPH
T1 sequence (P42535 1-538): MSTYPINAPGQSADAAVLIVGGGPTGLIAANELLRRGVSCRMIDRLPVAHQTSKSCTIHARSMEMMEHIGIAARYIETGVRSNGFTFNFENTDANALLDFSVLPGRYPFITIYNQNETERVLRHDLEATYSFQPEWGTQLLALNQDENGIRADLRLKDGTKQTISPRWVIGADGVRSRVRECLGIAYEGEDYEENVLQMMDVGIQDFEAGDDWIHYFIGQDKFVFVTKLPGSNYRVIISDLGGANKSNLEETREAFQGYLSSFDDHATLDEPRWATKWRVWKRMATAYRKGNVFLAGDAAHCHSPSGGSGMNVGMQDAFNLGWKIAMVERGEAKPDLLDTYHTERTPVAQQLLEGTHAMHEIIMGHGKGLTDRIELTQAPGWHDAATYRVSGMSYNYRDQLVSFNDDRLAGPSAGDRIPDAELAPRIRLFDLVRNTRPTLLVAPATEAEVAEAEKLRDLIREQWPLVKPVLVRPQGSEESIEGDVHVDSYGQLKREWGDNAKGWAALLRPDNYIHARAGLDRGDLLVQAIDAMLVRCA
Method in brief: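 Reaction samples or H2O2 standards were added to freshly prepared reagent (250 μM Fe(II) ammonium sulfate, 25 mM H2SO4, 100 μM xylenol orange, 100 mM sorbitol) and incubated 30–45 min at room temperature. A560 was read against a prior standard curve. Reactions contained substrate or effector (100 μM) and NADPH (160 μM), run in triplicate; average rates came from at least three separate experiments.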

[2] = molecular target: T1, PCP hydroxylase; type: biochemical; conditions: 100 μM substrate, 160 μM NADPH
[3] = phenolic proton, in solution; cited from earlier work
[4] = molecular target: T1, PCP hydroxylase; assay: HPLC analysis of the products formed by PCP hydroxylase; type: biochemical; conditions: for PCP, reaction components after 1 min incubation at room temperature / TCHQ, reaction components after 1 min incubation at room temperature / THTH, reaction components after 1 min incubation at room temperature / TCP, reaction components after 1 min incubation at room temperature: reactant 100 μM, PCP hydroxylase 10 μM, NADPH 300 μM
Method in brief: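 His6-tagged enzyme expressed in E. coli M15(pReP4). Substrate (100 μM) in 50 mM potassium phosphate pH 7.5 with 25 μM ascorbate, plus 6 mM β-ME where included to trap TCBQ as THTH. Enzyme (10 μM) and NADPH (300 μM) added as indicated, 1 min at room temperature. Quenched into ethyl acetate with p-nitrophenol internal standard, dried, redissolved in TFA/acetonitrile; HPLC detection at 295, 310 and 350 nm.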

[5] = system: PCP hydroxylase; conditions: cited from earlier work
[6] = molecular target: T1, PCP hydroxylase; assay: Spectroscopic assays of enzyme activity, steady-state kinetic parameters; type: biochemical; conditions: 160 μM NADPH; for kcat for hydroxylation reaction: in the presence of 6 mM β-ME, ambient O2 (apparent)
[7] = molecular target: T1, PCP hydroxylase; assay: Determination of dissociation constants by absorbance spectroscopy; type: binding; conditions: titration at constant enzyme concentration
[8] = molecular target: the molecule itself; assay: SEC
[9] = in the presence of 5 mM ascorbate

Oc1c(Cl)cc(Cl)cc1Cl [2,4,6-triCP, 2,4,6-trichlorophenol]
H2O2 appearance [1]: 0.0012 ± 0.0002 s⁻¹
NADPH /product [2, 9]: 1.5^b
NADPH disappearance [2, 9]: 0.0048 ± 0.003^b s^−1
Product appearance [2, 9]: 0.0033 ± 0.0002^b s^−1

Oc1c(Cl)c(Cl)c(Cl)c(Cl)c1Cl [PCP, pentachlorophenol]
H2O2 appearance [1]: 0.0070 ± 0.0009 s⁻¹
pKa [3]: 4.5
NADPH /product [2, 9]: 1.3^b
NADPH disappearance [2, 9]: 0.025 ± 0.001^b s^−1
Product appearance [2, 9]: 0.020 ± 0.003^b s^−1
PCP, reaction components after 1 min incubation at room temperature ([4]; no β-ME, 25 μM ascorbate): 75 ± 1
TCHQ, reaction components after 1 min incubation at room temperature ([4]; no β-ME, 25 μM ascorbate): 18 ± 1
PCP, reaction components after 1 min incubation at room temperature ([4]; β-ME 6, 25 μM ascorbate): 70 ± 2
THTH, reaction components after 1 min incubation at room temperature ([4]; β-ME 6, 25 μM ascorbate): 28 ± 2
NADPH consumed for each PCP consumed [5]: 2 equivalents
O2 consumed for each PCP consumed [5]: 1.4 equivalents
kcat for hydroxylation reaction [6]: 0.024 s^−1 and 0.024 ± 0.002^a,b s^−1

Oc1c(Cl)c(Cl)c(O)c(Cl)c1Cl [TCHQ, tetrachlorohydroquinone]
H2O2 appearance [1]: 0.035 ± 0.005 s⁻¹
Dissociation constants (in words) [7]: low micromolar range
NADPH /product ([2]; in the presence of 6 mM β-ME): 6.3^c
NADPH disappearance ([2]; in the presence of 6 mM β-ME): 0.030 ± 0.003^c s^−1
Product appearance ([2]; in the presence of 6 mM β-ME): 0.0048 ± 0.0004^c s^−1
conversion to THTH ([4]; incubation with the enzyme in the presence of NADPH and β-ME for one minute): 23%
TCHQ, reaction components after 1 min incubation at room temperature ([4]; β-ME 6, 25 μM ascorbate): 77 ± 2
THTH, reaction components after 1 min incubation at room temperature ([4]; β-ME 6, 25 μM ascorbate): 23 ± 2
concentration above which substrate inhibition is seen ([6]; 6 mM β-ME): > 40 µM
kcat for hydroxylation reaction [6]: > 0.015^a,b s^−1

Oc1ccc(Cl)c(Cl)c1 [3,4-DCP]
NADPH disappearance [2]: 0.0045 ± 0.0010 s⁻¹
Product appearance [2]: none
extent of uncoupling (in words) [2]: complete uncoupling

Oc1cc(Cl)c(Cl)c(Cl)c1 [3,4,5-triCP, 3,4,5-trichlorophenol]
NADPH disappearance [2]: 0.012 ± 0.001 s⁻¹
Product appearance [2]: none
extent of uncoupling (in words) [2]: complete uncoupling

Oc1c(Cl)cccc1Cl [2,6-DCP, 2,6-dichlorophenol]
H2O2 appearance [1]: 0.0011 ± 0.0002 s⁻¹
NADPH /product [2]: 0.9
NADPH disappearance [2]: 0.051 ± 0.004 s⁻¹
Product appearance [2]: 0.060 ± 0.002 s⁻¹
extent of uncoupling (in words) [2]: no uncoupling

Oc1c(Cl)c(Cl)cc(Cl)c1Cl [TCP, 2,3,5,6-tetrachlorophenol]
H2O2 appearance [1]: 0.0132 ± 0.008 s⁻¹
Dissociation constants (in words) [7]: low micromolar range
NADPH /product [2]: 1.5
NADPH disappearance [2]: 0.111 ± 0.018 s⁻¹
Product appearance [2]: 0.076 ± 0.008 s⁻¹
TCHQ, reaction components after 1 min incubation at room temperature ([4]; no β-ME, 25 μM ascorbate): 78 ± 11
TCP, reaction components after 1 min incubation at room temperature ([4]; no β-ME, 25 μM ascorbate): 10 ± 1
TCHQ, reaction components after 1 min incubation at room temperature ([4]; β-ME 6, 25 μM ascorbate): 75 ± 8
TCP, reaction components after 1 min incubation at room temperature ([4]; β-ME 6, 25 μM ascorbate): 10 ± 1
THTH, reaction components after 1 min incubation at room temperature ([4]; β-ME 6, 25 μM ascorbate): 9 ± 1
Hill coefficient nH [6]: 2

Oc1cc(Cl)cc(Cl)c1 [3,5-DCP, 3,5-dichlorophenol]
H2O2 appearance [1]: 0.0029 ± 0.0006 s⁻¹
NADPH disappearance [2]: 0.0079 ± 0.0016 s⁻¹
Product appearance [2]: none
extent of uncoupling (in words) [2]: complete uncoupling

B1: His6-tagged PCP hydroxylase (pentachlorophenol hydroxylase, PcpB) (enzyme, Sphingobium chlorophenolicum, UniProt P42535 1-538, looked up)
chain: MSTYPINAPGQSADAAVLIVGGGPTGLIAANELLRRGVSCRMIDRLPVAHQTSKSCTIHARSMEMMEHIGIAARYIETGVRSNGFTFNFENTDANALLDFSVLPGRYPFITIYNQNETERVLRHDLEATYSFQPEWGTQLLALNQDENGIRADLRLKDGTKQTISPRWVIGADGVRSRVRECLGIAYEGEDYEENVLQMMDVGIQDFEAGDDWIHYFIGQDKFVFVTKLPGSNYRVIISDLGGANKSNLEETREAFQGYLSSFDDHATLDEPRWATKWRVWKRMATAYRKGNVFLAGDAAHCHSPSGGSGMNVGMQDAFNLGWKIAMVERGEAKPDLLDTYHTERTPVAQQLLEGTHAMHEIIMGHGKGLTDRIELTQAPGWHDAATYRVSGMSYNYRDQLVSFNDDRLAGPSAGDRIPDAELAPRIRLFDLVRNTRPTLLVAPATEAEVAEAEKLRDLIREQWPLVKPVLVRPQGSEESIEGDVHVDSYGQLKREWGDNAKGWAALLRPDNYIHARAGLDRGDLLVQAIDAMLVRCA
stoichiometry N [8]: 2
